TAAR1 ag: human TAAR1 agonists, primary screen, Fluo-8 calcium fluorescence, CHO RD-HGA16 cells. Trace amine-associated receptor 1 (Homo sapiens), Q96RJ0. vehicle wells 0%, saturating PEA agonist 100%. activation, % at 3 µM. 360,000 tested, 0.99% active;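 active means activation above the mean activation of all test compounds in the run plus 3 SD, cut at about 38% in these data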
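System: CHO RD-HGA16 cells carrying human TAAR1 plus Gα16; Incubation: 17-24 h seeding, 75 min 37 °C dye, 30 min RT; Measured by: Fluo-8 fluorescence, 5 s baseline then 140 s kinetic read; Control set: DMSO and PEA EC100; Replication: single well for each compound.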
OX1R antag-1: OX1R (HCRTR1) antagonists, primary screen, fluorescence, CHO/OX1R cells, Fluo-8 calcium, orexin A; Fluo-8 calcium fluorescence; inhibition, % at 5 µM; 330,000 tested, 0.43% active; AID 434989, 2010;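 active means inhibition above its plate's threshold, mean inhibition of all tested compounds on the plate plus 3 SD, cut at about 37% in these data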
Target sequence (O43613 whole entry, looked up): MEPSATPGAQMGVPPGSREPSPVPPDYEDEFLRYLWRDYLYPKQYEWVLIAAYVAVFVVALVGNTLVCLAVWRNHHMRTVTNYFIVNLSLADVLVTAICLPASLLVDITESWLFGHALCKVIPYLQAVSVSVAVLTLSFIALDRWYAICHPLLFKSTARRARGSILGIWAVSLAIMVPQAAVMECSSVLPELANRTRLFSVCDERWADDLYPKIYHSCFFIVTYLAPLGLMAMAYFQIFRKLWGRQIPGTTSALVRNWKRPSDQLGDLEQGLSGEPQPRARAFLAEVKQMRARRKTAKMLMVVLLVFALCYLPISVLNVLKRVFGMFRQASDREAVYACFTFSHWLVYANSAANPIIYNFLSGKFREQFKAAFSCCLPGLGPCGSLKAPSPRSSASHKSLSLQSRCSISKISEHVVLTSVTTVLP
OX1R antag-2: antagonists of human orexin 1 receptor (OX1R) | Orexin/Hypocretin receptor type 1 (Homo sapiens), O43613 | OX1R-expressing cells, FRET antagonist read-out | inhibition, % at 6.6 µM | 330,000 tested, 1.8% active; in the data active means inhibition mostly above about 38%, no sharp cut-off; inactive means mostly below about 40%
CHO parental Ca: ATP-evoked calcium signal inhibitors, parental CHO, primary screen, counter-screen for OX1R antagonist project, cell-based, fluorescence, Fluo-8 calcium dye | inhibition, % at 5.6 µM | 330,000 tested, 0.63% active | parental CHO-K1, ATP-induced calcium, Fluo-8 fluorescence | AID 463079, 2010;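 active means inhibition above that plate's mean sample inhibition plus 3 SD, cut at about 26% in these data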
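Material: Parental CHO cells | Reagent: ATP | Compound dosing: Single nominal dose of 5.6 µM per compound | Detection: Intracellular calcium via Fluo-8 no-wash fluorescent dye | Read-out: % inhibition of ATP-induced calcium mobilization | Benchmarks: Low control ATP plus DMSO, high control DMSO only | Replicates: Singlicate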
TAAR1 antag: human TAAR1 antagonists, primary screen, Fluo-8 calcium fluorescence, CHO RD-HGA16 cells; Trace amine-associated receptor 1 (Homo sapiens), Q96RJ0; 360,000 tested, 1.5% active; inhibition, % at 3 µM; antagonist; AID 624466, 2012;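 active means inhibition above a per-plate cutoff, the mean inhibition of test compounds on that plate plus 3 SD, cut at about 49% in these data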
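Test system: RD-HGA16 CHO cells with stable hTAAR1 and Gα16 / Probe or stimulus: EC80 β-phenethylamine stimulus / Times: seeding 17-24 h prior, 75-min 37 °C, 30-min RT dye loading / Detection: Fluo-8 calcium-sensitive fluorescence / Read-out basis: % inhibition scaled between DMSO and EC80 PEA controls / Repeats: singlicate, one well per test compound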
TAAR1 nonsel count: nonselective antagonists in TAAR1 counter-screen cells, counter-screen for hTAAR1 antagonist project, cell-based, fluorescence, calcium; shares compounds with TAAR1 antag; counterscreen cell line, antagonist mode; inhibition, % at 3 µM; AID 651780, 2012; 2,400 tested, 77% active; in the data active means inhibition above about 22%;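 further: CHO-Ga16 host cells stimulated with ATP at an EC80 level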
TAAR1 ant conf: human TAAR1 antagonists, retest of hits, confirmation, cell-based, fluorescence; inhibition, % at 3 µM; shares compounds with TAAR1 antag; TAAR1-expressing cells, fluorescence antagonist read-out; 2,400 tested, 40% active; in the data active means inhibition above about 49%;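 further: CHO-Ga16 host cells challenged with agonist PEA near its EC80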
Ga16 nonsel ag: calcium activation in Ga16-expressing cells, counter-screen for TAAR1 antagonist project, cell-based, fluorescence | agonist counterscreen | 2,400 tested, 18% active | activation, % at 3 µM | shares compounds with TAAR1 antag; in the data active means activation above about 12%
TAAR1 ag counter: TAAR1 activation by candidate antagonists – cell-based, fluorescence, counter-screen for TAAR1 antagonist project. 2,400 tested, 2% active. AID 651955, 2012. activation, % at 3 µM. shares compounds with TAAR1 antag. hTAAR1 cell line, agonist mode; in the data active means activation above about 37%;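 further: CHO cells stably expressing TAAR1 with calcium dye readout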
Each line names hits and unclear results; the compound was inactive in the other large screens (follow-up assays come after a bar, where shown). A selection: hits, their analogues and other compounds. The true share with any hit is near 4%.

CCN(CC)S(=O)(=O)c1ccc(/C(O)=C(\C#N)c2nc3ccccc3n2C)cc1	TAAR1 antag 63 | TAAR1 nonsel count 35 | TAAR1 ant conf 49 | Ga16 nonsel ag 13 | TAAR1 ag counter inactive
Cc1ccc(NC(=O)c2ccccc2OCC(=O)Nc2ccccc2F)cc1S(=O)(=O)N(C)C	TAAR1 antag 68.5 | TAAR1 nonsel count 33.9 | TAAR1 ant conf 51.6 | Ga16 nonsel ag inactive | TAAR1 ag counter inactive
O=c1c2ccccc2nc(COc2ccccc2)n1/N=C/c1ccc(O)cc1O	TAAR1 antag 79 | TAAR1 nonsel count 32 | TAAR1 ant conf 61 | Ga16 nonsel ag inactive | TAAR1 ag counter inactive
COC(=O)[C@]12C[C@H](CC(=O)NCc3cccs3)C(=O)N(Cc3ccc4c(c3)OCO4)C1=C[C@H](COCc1ccccc1)O[C@@H]2C	none (no result: OX1R antag-1, OX1R antag-2, CHO parental Ca)
CN(C(=O)c1cccc(NC(=O)Cc2ccc(NC(=O)C3CCCN(C(=O)c4ccccc4)C3)cc2)c1)C1CC1 (stereo not given)	none (no result: OX1R antag-1, OX1R antag-2, CHO parental Ca)
CC(C)=CCC/C(C)=C/CN1C(=O)N(c2ccc(F)cc2)[C@H]2C[C@@H](c3ccccc3)[C@@H](C)[C@@H](C(=O)N3CCOCC3)C[C@H]21	TAAR1 antag 64.6 (no result: OX1R antag-1, OX1R antag-2, CHO parental Ca) | TAAR1 nonsel count 35.1 | TAAR1 ant conf 59.5 | Ga16 nonsel ag inactive | TAAR1 ag counter inactive
COc1ccc(NC(=O)Nc2cccc3c2O[C@@H](CN(C)S(=O)(=O)c2cn(C)cn2)[C@@H](C)CN([C@H](C)CO)C3=O)cc1	none
O=[N+]([O-])c1ccc(O)c(/C=N/n2c(CO)nc3ccccc32)c1	none
COc1ccc([C@H]2CC(=O)C=C(c3ccccc3Oc3ccccc3)C2)cc1	TAAR1 antag 50 | TAAR1 nonsel count inactive | TAAR1 ant conf inactive | Ga16 nonsel ag inactive | TAAR1 ag counter inactive
Cc1noc(NS(=O)(=O)c2ccc(NC(=O)c3cccc(S(=O)(=O)Nc4ccccc4F)c3)cc2)c1C	TAAR1 antag 100.3 | TAAR1 nonsel count inactive | TAAR1 ant conf inactive | Ga16 nonsel ag inactive | TAAR1 ag counter inactive
O=C(Nc1cccc(NC(=O)c2ccc(Cl)cc2Cl)c1)c1cccnc1	none
O=C(COC(=O)c1cccc(N2C(=O)C3CC=CCC3C2=O)c1)c1ccccc1 (stereo not given)	TAAR1 antag 55 | TAAR1 nonsel count inactive | TAAR1 ant conf inactive | Ga16 nonsel ag inactive | TAAR1 ag counter inactive
O=C(c1cc(COc2cccc3cccnc23)on1)N1CCC[C@H]1CO	none (no result: OX1R antag-1, OX1R antag-2, CHO parental Ca)
CCN=C1SC(CC(=O)Nc2ccccc2)C(=O)N1CC (stereo not given)	TAAR1 antag 67.0 | TAAR1 nonsel count 34.2 | TAAR1 ant conf 59.1 | Ga16 nonsel ag inactive | TAAR1 ag counter inactive
CN(C(=O)COC(=O)/C=C/c1ccc(S(=O)(=O)N2CCc3ccccc32)cc1)C1CCS(=O)(=O)C1 (stereo not given)	TAAR1 antag 101.4 | TAAR1 nonsel count inactive | TAAR1 ant conf inactive | Ga16 nonsel ag inactive | TAAR1 ag counter inactive
COC(=O)[C@]12C[C@H](CC(=O)N3CCC(c4ccccc4)CC3)C(=O)N(Cc3ccc4c(c3)OCO4)C1=C[C@H](COCc1ccccc1)O[C@@H]2C	none (no result: OX1R antag-1, OX1R antag-2, CHO parental Ca)
C#CCN(C[C@H]1[C@H](OC(=O)NCCCCCC)[C@H](OC(=O)NCCCCCC)CN(C(=O)OC(C)C)N1C(=O)OC(C)C)S(=O)(=O)c1ccc(C)cc1	none (no result: OX1R antag-1, OX1R antag-2, CHO parental Ca)
CCc1ccc(C(=O)NCc2cnn(C)c2)s1	none
CCCn1c2ccccc2c2cnn(CC(=O)NCCCN3CCCC(C)C3)c(=O)c21 (stereo not given)	none

High-throughput results from PubChem.
